{"source": "ChEMBL document CHEMBL3877293", "about": "“Synthesis and Antineoplastic Evaluation of Novel Unsymmetrical 1,3,4-Oxadiazoles” (J Med Chem, 2016)", "key": {"[1]": {"assay": "Cell cycle arrest in human RD cells assessed as S phase accumulation at 1 uM after 24 hrs by propidium iodide staining based flow cytometry (reference value: 14.4 +/- 0.92%)", "type": "functional"}, "[2]": {"assay": "Cell cycle arrest in human A549 cells assessed as subG1 phase accumulation at 1 uM after 24 hrs by propidium iodide staining based flow cytometry relative to DMSO control", "type": "functional"}, "[3]": {"assay": "Cell cycle arrest in human MCF7 cells assessed as S phase accumulation at 1 uM after 24 hrs by propidium iodide staining based flow cytometry (reference value: 21.7 +/- 1.42%)", "type": "functional"}, "[4]": {"assay": "Induction of apoptosis in human NB-1 cells assessed as early apoptotic cells at 5 uM after 72 hrs by Annexin-V FITC/propidium iodide staining based flow cytometry (reference value: 3.2%)", "type": "cell-based", "conditions": "nb1, 72 h"}, "[5]": {"assay": "Antiproliferative activity against human A549 cells after 72 hrs by XTT assay", "type": "functional, cell-based", "conditions": "A549, 72 h", "summary_of_the_method": "(§1)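 Cells plated at 1500–2000 per well by doubling time, treated after 24 h with a concentration series in six triplicate wells, and incubated 72 h without a medium change. XTT reagent was then added for 4 h at 37 °C and absorbance read at 490 nm. IC50 is the concentration halving absorbance versus untreated cells. Experiments run in triplicate.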"}, "[6]": {"assay": "Cell cycle arrest in human PC3 cells assessed as S phase accumulation at 1 uM after 24 hrs by propidium iodide staining based flow cytometry (reference value: 6.2 +/- 0.94%)", "type": "functional", "conditions": "PC-3"}, "[7]": {"assay": "Antiproliferative activity against human MRC5-SV1 S40 cells after 72 hrs by XTT assay", "type": "functional, cell-based", "summary_of_the_method": "as §1"}, "HeLa [8]": {"system": "HeLa", "assay": "Induction of apoptosis in human HeLa cells assessed as necrotic cells at 5 uM after 48 hrs by Annexin-V FITC/propidium iodide staining based flow cytometry (reference value: 2.3%)", "type": "functional"}, "[9]": {"assay": "Cell cycle arrest in human NB1 hTERT cells assessed as G1 phase accumulation at 1 uM after 72 hrs by propidium iodide staining based flow cytometry (reference value: 72.5%)", "type": "functional"}, "MCF7 [10]": {"system": "MCF7", "assay": "Disruption of beta-tubulin network in human MCF7 cells assessed as induction of micronucleated cells at 1 uM after 24 hrs by DAPI staining based immunofluorescence microscopic analysis", "type": "cell-based", "summary_of_the_method": "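Cells seeded on glass coverslips (1 x 10^5/well), treated 24 h, fixed in 4% paraformaldehyde 15 min, permeabilized with 0.5% Triton X-100, blocked in 5% BSA/PBS, stained overnight at 4 °C with anti-β-tubulin (1:200) then fluorescent secondary antibody; nuclei counterstained with DAPI; microtubule organization and nuclear morphology examined by fluorescence microscopy.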"}, "[11]": {"assay": "Cell cycle arrest in human Kelly cells assessed as G2/M phase accumulation at 1 uM after 24 hrs by propidium iodide staining based flow cytometry (reference value: 18 +/- 1.28%)", "type": "functional"}, "[12]": {"assay": "Cell cycle arrest in human T98G cells assessed as G2/M phase accumulation at 1 uM after 24 hrs by propidium iodide staining based flow cytometry (reference value: 8.8 +/- 0.93%)", "type": "functional"}, "[13]": {"assay": "Cell cycle arrest in human Kelly cells assessed as G1 phase accumulation at 1 uM after 24 hrs by propidium iodide staining based flow cytometry (reference value: 65.9 +/- 1.87%)", "type": "functional"}, "[14]": {"assay": "Antiproliferative activity against human SK-N-AS cells after 72 hrs by XTT assay", "type": "functional, cell-based", "summary_of_the_method": "as §1"}, "[15]": {"assay": "Cell cycle arrest in human A549 cells assessed as S phase accumulation at 1 uM after 24 hrs by propidium iodide staining based flow cytometry (reference value: 7.6 +/- 0.63%)", "type": "functional"}, "[16]": {"assay": "Effect on p53 expression in human NB-1 cells at 1 uM after 24 hrs by immunoblot method", "type": "cell-based", "conditions": "nb1, 24 h", "summary_of_the_method": "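After 24 h treatment at 1 μM, cells lysed in Tris pH 8/NaCl/glycerol/NP-40/EDTA buffer with protease inhibitors. Equal lysate amounts run on 10% SDS gels, blotted to nitrocellulose, probed for p53 with GAPDH as loading control, detected by enhanced chemiluminescence. Bands quantified by densitometry against GAPDH and compared with untreated cells; three independent experiments.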"}, "HeLa [17]": {"system": "HeLa", "assay": "Selectivity ratio of IC50 for human MCF7 cells to IC50 for human HeLa cells", "type": "functional", "summary_of_the_method": "(§2)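 XTT viability: 1500–2000 cells/well plated by doubling time; compounds added after 24 h, then 72 h further culture without medium change. XTT reagent 4 h at 37 °C, absorbance read at 490 nm. IC50 is the concentration halving absorbance versus untreated cells; triplicate experiments. Ratio is MCF7 IC50 divided by IC50 in the named line.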"}, "[18]": {"assay": "Cell cycle arrest in human SK-N-AS cells assessed as G1 phase accumulation at 1 uM after 24 hrs by propidium iodide staining based flow cytometry (reference value: 51.5 +/- 1.39%)", "type": "functional"}, "[19]": {"assay": "Induction of apoptosis in human NB1 hTERT cells assessed as live cells at 5 uM after 72 hrs by Annexin-V FITC/propidium iodide staining based flow cytometry (reference value: 93.2%)", "type": "functional"}, "[20]": {"assay": "Cell cycle arrest in human PC3 cells assessed as G2/M phase accumulation at 1 uM after 24 hrs by propidium iodide staining based flow cytometry (reference value: 26.8 +/- 1.69%)", "type": "functional", "conditions": "PC-3"}, "[21]": {"assay": "Cell cycle arrest in human SH-SY5Y cells assessed as G1 phase accumulation at 1 uM after 24 hrs by propidium iodide staining based flow cytometry (reference value: 59.6 +/- 1.94%)", "type": "functional"}, "MCF7 [22]": {"system": "MCF7", "assay": "Selectivity ratio of IC50 for human MCF7 cells to IC50 for human RD cells", "type": "functional", "summary_of_the_method": "as §2"}, "[23]": {"assay": "Antiproliferative activity against human T98G cells after 72 hrs by XTT assay", "type": "functional, cell-based", "summary_of_the_method": "as §1"}, "HeLa [24]": {"system": "HeLa", "assay": "Antiproliferative activity against human HeLa cells at 2 uM after 72 hrs by XTT assay", "type": "functional, cell-based"}, "[25]": {"assay": "Cell cycle arrest in human LAN1 cells assessed as G2/M phase accumulation at 1 uM after 24 hrs by propidium iodide staining based flow cytometry (reference value: 26.2 +/- 1.92%)", "type": "functional"}, "[26]": {"assay": "Antiproliferative activity against human IBR3G cells after 72 hrs by XTT assay", "type": "cell-based", "summary_of_the_method": "as §1"}, "[27]": {"assay": "Cell cycle arrest in human NB-1 cells assessed as G1 phase accumulation at 1 uM after 72 hrs by propidium iodide staining based flow cytometry (reference value: 81.7%)", "conditions": "nb1, 72 h"}, "[28]": {"assay": "Cell cycle arrest in human NB-1 cells assessed as G1 phase accumulation at 1 uM after 24 hrs by propidium iodide staining based flow cytometry (reference value: 75%)", "conditions": "nb1, 24 h"}, "[29]": {"assay": "Cell cycle arrest in human NB-1 cells assessed as S phase accumulation at 1 uM after 48 hrs by propidium iodide staining based flow cytometry (reference value: 1.7%)", "conditions": "nb1, 48 h"}, "[30]": {"assay": "Antiproliferative activity against human SH-SY5Y cells after 72 hrs by XTT assay", "type": "functional, cell-based", "summary_of_the_method": "as §1"}, "[31]": {"assay": "Cell cycle arrest in human NCI-H1299 cells assessed as S phase accumulation at 1 uM after 24 hrs by propidium iodide staining based flow cytometry (reference value: 16.4 +/- 1.76%)", "type": "functional"}, "[32]": {"assay": "Cell cycle arrest in human MCF7 cells assessed as G1 phase accumulation at 1 uM after 144 hrs by propidium iodide staining based flow cytometry (reference value: 65.9%)", "type": "functional"}, "[33]": {"assay": "Antiproliferative activity against human Kelly cells after 72 hrs by XTT assay", "type": "functional, cell-based", "summary_of_the_method": "as §1"}}, "note": "The source made the active and inactive calls. The rule behind the calls is not given here.", "data": [{"smiles": "Cc1[nH]c2c(c1-c1nnc(-c3ccccc3)o1)Cc1ccccc1-2", "values": [{"measurement": "Activity", "setting": "[1]", "result": 10.6, "unit": "%"}, {"measurement": "Activity", "setting": "[2]", "result": 13.8, "unit": "%"}, {"measurement": "Activity", "setting": "[3]", "result": "6.3 to 10.4", "unit": "%"}, {"measurement": "Activity", "setting": "[4]", "result": 4.2, "unit": "%"}, {"measurement": "IC50", "setting": "[5]", "result": 240, "unit": "nM"}, {"measurement": "Activity", "setting": "[6]", "result": 4.7, "unit": "%"}, {"measurement": "IC50", "setting": "[7]", "result": 130, "unit": "nM"}, {"measurement": "Activity", "setting": "HeLa [8]", "result": 4.3, "unit": "%"}, {"measurement": "Activity", "setting": "[9]", "result": 45.6, "unit": "%"}, {"measurement": "Activity", "setting": "MCF7 [10]", "result": "Active"}, {"measurement": "Activity", "setting": "[11]", "result": 42.9, "unit": "%"}, {"measurement": "Activity", "setting": "[12]", "result": 65.9, "unit": "%"}, {"measurement": "Activity", "setting": "[13]", "result": 34.3, "unit": "%"}, {"measurement": "IC50", "setting": "[14]", "result": 190, "unit": "nM"}, {"measurement": "Activity", "setting": "[15]", "result": 9.5, "unit": "%"}, {"measurement": "Activity", "setting": "[16]", "result": "Non-Toxic"}, {"measurement": "Ratio IC50", "setting": "HeLa [17]", "result": "28 - 34"}, {"measurement": "Activity", "setting": "[18]", "result": 10.8, "unit": "%"}, {"measurement": "Activity", "setting": "[19]", "result": 81, "unit": "%"}, {"measurement": "Activity", "setting": "[20]", "result": 72, "unit": "%"}, {"measurement": "Activity", "setting": "[21]", "result": 24.8, "unit": "%"}, {"measurement": "Ratio IC50", "setting": "MCF7 [22]", "result": "28 - 34"}, {"measurement": "IC50", "setting": "[23]", "result": 60, "unit": "nM"}, {"measurement": "Activity", "setting": "HeLa [24]", "result": "Active"}, {"measurement": "Activity", "setting": "[25]", "result": 82.6, "unit": "%"}, {"measurement": "IC50", "setting": "[26]", "result": 770, "unit": "nM"}, {"measurement": "Activity", "setting": "[27]", "result": 77.6, "unit": "%"}, {"measurement": "Activity", "setting": "[28]", "result": 73, "unit": "%"}, {"measurement": "Activity", "setting": "[29]", "result": 2.4, "unit": "%"}, {"measurement": "IC50", "setting": "[30]", "result": 70, "unit": "nM"}, {"measurement": "Activity", "setting": "[31]", "result": 7.6, "unit": "%"}, {"measurement": "Activity", "setting": "[32]", "result": 14.5, "unit": "%"}, {"measurement": "IC50", "setting": "[33]", "result": 250, "unit": "nM"}]}]}
